In publication PMC11842817 (Nature Communications, 2025):
Where “and” joins values, the source holds several entries; their conditions need not be identical. Equal values may be shown once. Entries after “also recorded” stand apart in the source; their conditions may differ.

How the values were obtained:
[1] = target: T1, SyoA (Amycolatopsis thermoflava, UniProt A0AAX7FLX8); experiment: In vitro H2O2-driven; assay type: biochemical, Amycolatopsis thermoflava N1165; settings: 1 µM SyoA; for concentration of demethylated aromatic product (individual replicates): 10 mM H2O2, 0.5 mM syringol; for concentration of demethylated aromatic product (individual replicates) / concentration of demethylated aromatic product (mean of 3 replicates): 0.5 mM syringaldehyde or 2 mM 4-methylsyringol, 30 °C, 60 min; for total turnover number (TTN): 10 mM H2O2, 60 min; for concentration of demethylated aromatic product (mean of 3 replicates): 50 mM Tris pH 7.5, 10 mM H2O2, 0.5 mM syringol
T1 sequence (A0AAX7FLX8 1-412): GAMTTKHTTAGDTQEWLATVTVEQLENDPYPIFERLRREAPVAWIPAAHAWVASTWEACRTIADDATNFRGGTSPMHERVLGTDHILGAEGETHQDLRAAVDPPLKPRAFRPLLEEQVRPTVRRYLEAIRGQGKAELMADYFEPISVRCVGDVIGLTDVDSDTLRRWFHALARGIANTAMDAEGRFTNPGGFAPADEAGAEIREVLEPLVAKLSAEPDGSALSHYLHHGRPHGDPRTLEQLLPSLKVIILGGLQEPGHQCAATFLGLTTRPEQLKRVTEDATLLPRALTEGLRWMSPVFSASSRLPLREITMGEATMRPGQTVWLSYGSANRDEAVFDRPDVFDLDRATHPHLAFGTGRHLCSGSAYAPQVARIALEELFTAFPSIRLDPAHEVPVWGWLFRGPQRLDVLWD
In short: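 SyoA expressed in E. coli BL21(DE3) and purified by Ni affinity then anion exchange. Enzyme at 1 µM in 50 mM Tris pH 7.5 with 0.5–2 mM test compound (from DMSO stock), preincubated 2 min at 30 °C. Started with 10 mM H2O2 and run 60 min at 30 °C, then quenched with catalase; triplicate. Products quantified by C18 HPLC (20–95% MeCN/0.1% TFA, 254 nm) against internal-standard calibration (20–500 µM), or by GC-MS after ethyl acetate extraction.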

[2] = system: GcoA mutants (GcoAEE, GcoAQT, GcoAET); experiment: In vitro H2O2-driven O-demethylation by I-helix mutants, HPLC; assay type: biochemical, Amycolatopsis thermoflava; settings: mutation of Gln248 and/or Glu249, 20 mM H2O2
In short: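 GcoA mutants carried N-terminal His6-TEV tags, were expressed in E. coli BL21(DE3) and purified by Ni affinity. Reactions used 1 µM enzyme in 50 mM Tris pH 7.5 with 0.5–2 mM test compound, preincubated 2 min at 30 °C. Started with 20 mM H2O2 and run 60 min at 30 °C, then catalase-quenched; triplicate. Products quantified by C18 HPLC at 254 nm against calibration curves.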

[3] = system: GcoA mutants (GcoAEE, GcoAQT, GcoAET) with GcoB; experiment: In vitro NADH/O2-driven; assay type: biochemical, Amycolatopsis thermoflava
In short: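 GcoA mutants at 0.5 µM with 1 µM GcoB and 100 µg/mL catalase in oxygenated 50 mM Tris pH 7.5 at 30 °C. About 320 µM NADH added first to record background oxidation. Started with 1 mM test compound; A340 followed for about 10 min, then left about 1 h at room temperature. No-P450 controls included. Products analysed by C18 HPLC at 254 nm.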

[4] = system: GcoA mutants (GcoAEE, GcoAQT, GcoAET); experiment: UV-Vis substrate binding analysis of I-helix mutants; design: species or system Amycolatopsis thermoflava
[5] = target: T1, SyoA; experiment: Substrate binding affinity; design: species or system Amycolatopsis thermoflava N1165; settings: 50 mM potassium phosphate pH 7.4, n = 3, hyperbolic fit
In short: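 SyoA at about 2–8 µM in 50 mM potassium phosphate pH 7.4 titrated with test compound from 1, 10 or 100 mM DMSO stocks (at most 10 µL per stock). Difference spectra recorded from 300–600 nm until no further shift. Peak-to-trough ΔA taken at 390−419, 500−419 or 500−570 nm depending on ligand, then fitted to a hyperbolic equation for KD; triplicate titrations.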

[6] = system: SyoA/SyoB; experiment: In vitro NADH/O2-driven; assay type: biochemical, Amycolatopsis thermoflava N1165; settings: ~320 μM NADH; for O-demethylation by reconstituted SyoA/SyoB monooxygenase system: 1 μM SyoA, 1 μM SyoB, 1 mM substrate, 30 °C
In short: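 Reconstituted system of 1 µM SyoA, 1 µM His-tagged SyoB and 100 µg/mL catalase in oxygenated 50 mM Tris pH 7.5 at 30 °C. Background NADH (about 320 µM) oxidation recorded first. Started with 1 mM test compound from DMSO stock; A340 (ε 6.22 mM−1 cm−1) monitored about 10 min, then about 1 h at room temperature for full NADH use. No-P450 controls included. Products analysed by HPLC.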

[7] = target: T1, SyoA; experiment: UV-Vis spin-state shift / substrate binding analysis; design: species or system Amycolatopsis thermoflava N1165; settings: ligand titrated until Soret band stopped shifting
In short: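 SyoA at about 3 µM in 50 mM Tris pH 7.5 received test compound in 1 µL aliquots from 100 mM DMSO stock. Spectra recorded from 600–250 nm until no further shift. Spin-state change read from the Soret band (417 nm) or the Q-bands (568 and 535 nm).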

[8] = system: SyoA mutants (SyoAEE, SyoAQT, SyoAET); experiment: In vitro H2O2-driven O-demethylation by I-helix mutants, HPLC; assay type: biochemical, Amycolatopsis thermoflava N1165; settings: mutation of Gln252 and/or Glu253
In short: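 SyoA I-helix mutants expressed in E. coli BL21(DE3) and purified by Ni affinity only. Enzyme at 1 µM in 50 mM Tris pH 7.5 with 0.5–2 mM test compound, preincubated 2 min at 30 °C. Started with 10 mM H2O2 and run 60 min at 30 °C, then catalase-quenched; triplicate. Products quantified by C18 HPLC at 254 nm with internal standard and product calibration curves.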

[9] = system: SyoA mutants (SyoAEE, SyoAQT, SyoAET); experiment: UV-Vis substrate binding analysis of I-helix mutants; design: species or system Amycolatopsis thermoflava N1165

SMILES | concentration of demethylated aromatic product (individual replicates) [1] | Kd [5] | O-demethylation by reconstituted SyoA/SyoB monooxygenase system [6] | total turnover number (TTN) [1] | concentration of demethylated aromatic product (mean of 3 replicates) [1] | other results
COc1cccc(O)c1O [1b, 3-methoxycatechol] | 155 µM and 125 µM and 146 µM |  |  |  |  | 
COc1cc(C)cc(O)c1O [2a, 3-methoxy-5-methylbenzene-1,2-diol] | 802 µM and 822 µM and 762 µM |  |  |  |  | 
COc1cc(C=O)cc(O)c1O [3a, 5-hydroxyvanillin] | 332 µM and 314 µM and 279 µM |  |  |  |  | 
COc1ccccc1O [guaiacol] |  |  |  |  |  | hydrogen peroxide driven O-demethylation by mutants compared to wild type [2]: loss of peroxygenase activity; monooxygenase activity compared to wild type ([3]; GcoAEE): significant reduction in the monooxygenase activity; monooxygenase activity compared to wild type ([3]; GcoAET): significant reduction in the monooxygenase activity; monooxygenase activity compared to wild type ([3]; GcoAQT): complete loss in activity; substrate binding to mutants (UV-Vis) [4]: not drastically impacted by the mutations
COc1cc(C=O)cc(OC)c1O [syringaldehyde] |  | 341 ± 25 µM | did not O-demethylate; also recorded: no O-demethylation | 308 | 308 ± 27 µM | 
COc1cccc(OC)c1O [syringol] |  | 16 ± 1 µM | did not O-demethylate; also recorded: no O-demethylation | 142 | 142 ± 15 µM | shift to the HS (high-spin) form using the Soret band [7]: ~ 70%; NADH consumption in reaction containing SyoA, SyoB and substrate ([6]; monitored at 340 nm): NADH was consumed; substrate consumed ([1]; over 60 min, 10 mM H2O2): ~ 65%; hydrogen peroxide driven O-demethylation by mutants compared to wild type [8]: loss of peroxygenase activity; substrate binding to mutants (UV-Vis) [9]: not drastically impacted by the mutations
